Converted amounts (≈) assume the structure as drawn.
What was measured:
Fusarium proliferatum [1] = assay: Antimicrobial activity against Fusarium proliferatum at 0.3 uM after 72 hrs by microtiter assay; type: functional
Summary of the method: (§1)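 96-well microdilution broth assay with conidia (3 × 10^5 conidia/mL, harvested from 7-day PDA cultures and filtered) against F. oxysporum, F. proliferatum and F. solani at 0.3, 3 and 30 µM. Plates were held at 24 ± 1 °C under a 12 h photoperiod. Growth was read at 620 nm at 24, 48 and 72 h and reported as percent inhibition from mean absorbance with standard error.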

Fusarium proliferatum [2] = assay: Antimicrobial activity against Fusarium proliferatum at 3 uM after 48 hrs by microtiter assay; type: functional; summary of the method: as §1
Fusarium proliferatum [3] = assay: Antimicrobial activity against Fusarium proliferatum at 3 uM after 72 hrs by microtiter assay; type: functional; summary of the method: as §1
Aspergillus fumigatus = assay: Antimicrobial activity against Aspergillus fumigatus ATCC 90906; type: functional, organism-based
Cryptococcus neoformans = assay: Antimicrobial activity against Cryptococcus neoformans ATCC 90113; type: functional, organism-based
Fusarium proliferatum [4] = assay: Antimicrobial activity against Fusarium proliferatum at 0.3 uM after 48 hrs by microtiter assay; type: functional; summary of the method: as §1
Candida albicans = assay: Antimicrobial activity against Candida albicans ATCC 90028; type: functional, organism-based
[5] = tested on: Mycobacterium intracellulare; assay: Antimicrobial activity against Mycobacterium intracellular ATCC 23068; type: functional, organism-based
Leishmania donovani = assay: Antiparasitic activity against Leishmania donovani; type: functional, organism-based
[6] = tested on: Mycobacterium tuberculosis; assay: Antibacterial activity against Mycobacterium tuberculosis H37Rv at 16 ug/mL by micro plate alamar blue assay; type: functional
Summary of the method: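 M. tuberculosis H37Rv ATCC 27294 grown in BACTEC 12B medium; microplate Alamar blue assay (MABA). Primary screen at a single concentration of 16 µg/mL, read as percent inhibition.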

[7] = tested on: Mycobacterium tuberculosis; assay: Antibacterial activity against Mycobacterium tuberculosis H37Rv by micro plate alamar blue assay; type: functional
Fusarium oxysporum [8] = assay: Antimicrobial activity against Fusarium oxysporum at 0.3 uM after 48 hrs by microtiter assay; type: functional; summary of the method: as §1
Fusarium oxysporum [9] = assay: Antimicrobial activity against Fusarium oxysporum at 0.3 uM after 72 hrs by microtiter assay; type: functional; summary of the method: as §1
Fusarium solani [10] = assay: Antimicrobial activity against Fusarium solani at 0.3 uM after 48 hrs by microtiter assay; type: functional; summary of the method: as §1
Fusarium solani [11] = assay: Antimicrobial activity against Fusarium solani at 0.3 uM after 72 hrs by microtiter assay; type: functional; summary of the method: as §1
Fusarium oxysporum [12] = assay: Antimicrobial activity against Fusarium oxysporum at 3 uM after 48 hrs by microtiter assay; type: functional; summary of the method: as §1
Fusarium oxysporum [13] = assay: Antimicrobial activity against Fusarium oxysporum at 3 uM after 72 hrs by microtiter assay; type: functional; summary of the method: as §1
Fusarium solani [14] = assay: Antimicrobial activity against Fusarium solani at 3 uM after 48 hrs by microtiter assay; type: functional; summary of the method: as §1
Fusarium solani [15] = assay: Antimicrobial activity against Fusarium solani at 3 uM after 72 hrs by microtiter assay; type: functional; summary of the method: as §1
Fusarium oxysporum [16] = assay: Antimicrobial activity against Fusarium oxysporum at 30 uM after 48 hrs by microtiter assay; type: functional; summary of the method: as §1
Fusarium oxysporum [17] = assay: Antimicrobial activity against Fusarium oxysporum at 30 uM after 72 hrs by microtiter assay; type: functional; summary of the method: as §1
Fusarium solani [18] = assay: Antimicrobial activity against Fusarium solani at 30 uM after 48 hrs by microtiter assay; type: functional; summary of the method: as §1
Fusarium solani [19] = assay: Antimicrobial activity against Fusarium solani at 30 uM after 72 hrs by microtiter assay; type: functional; summary of the method: as §1
Fusarium proliferatum [20] = assay: Antimicrobial activity against Fusarium proliferatum at 30 uM after 48 hrs by microtiter assay; type: functional; summary of the method: as §1
Fusarium proliferatum [21] = assay: Antimicrobial activity against Fusarium proliferatum at 30 uM after 72 hrs by microtiter assay; type: functional; summary of the method: as §1

Work on `C/C=C1\NC(=O)[C@H](Cc2ccccc2)NC(=O)[C@@H](C(C)C)NC(=O)[C@@H]([C@@H](C)CC)NC(=O)[C@H](NC(=O)[C@H](NC(=O)[C@H](CCCNCCCCCC)NC(=O)[C@H]2CCCN2C(=O)[C@H](NC(=O)[C@@H](NC(=O)[C@@H](NC(=O)[C@H](NC(=O)CCCC(C)C)C(C)C)[C@@H](C)O)C(C)C)C(C)C)[C@@H](C)CC)[C@@H](C)OC(=O)[C@H](C(C)C)NC1=O` yielded an inhibition at 0.3 µM (Fusarium proliferatum [1]) of 0%, an inhibition at 3 µM (Fusarium proliferatum [2]) of 0% and an inhibition at 3 µM (Fusarium proliferatum [3]) of 0%. It also gave an MFC (Aspergillus fumigatus) of 20 µM (≈ 31.2 µg/mL), an MIC (Aspergillus fumigatus) of 10 µM (≈ 15.6 µg/mL) and an MFC (Cryptococcus neoformans) of 10 µM (≈ 15.6 µg/mL). The MIC (Cryptococcus neoformans) was 5 µM (≈ 7.81 µg/mL), the inhibition at 0.3 µM (Fusarium proliferatum [4]) was 0% and the MFC (Candida albicans) was 20 µM (≈ 31.2 µg/mL). The MIC (Candida albicans) was 20 µM (≈ 31.2 µg/mL), the MBC [5] was > 20 µM and the MIC [5] was > 20 µM. The IC90 (Leishmania donovani) was 34 µg/mL (≈ 21.8 µM), the inhibition at 16 µg/mL [6] was 88% and the MIC [7] was > 16 µg/mL. The inhibition at 0.3 µM (Fusarium oxysporum [8]) was 0%, the inhibition at 0.3 µM (Fusarium oxysporum [9]) was 0% and the inhibition at 0.3 µM (Fusarium solani [10]) was 0%. It also gave an inhibition at 0.3 µM (Fusarium solani [11]) of 0%, an inhibition at 3 µM (Fusarium oxysporum [12]) of 0% and an inhibition at 3 µM (Fusarium oxysporum [13]) of 0%. For the same molecule, the inhibition at 3 µM (Fusarium solani [14]) was 0%, the inhibition at 3 µM (Fusarium solani [15]) was 0% and the inhibition at 30 µM (Fusarium oxysporum [16]) was 93.6%. It also gave an inhibition at 30 µM (Fusarium oxysporum [17]) of 89%, an inhibition at 30 µM (Fusarium solani [18]) of 94.3% and an inhibition at 30 µM (Fusarium solani [19]) of 94.7%. The inhibition at 30 µM (Fusarium proliferatum [20]) was 95.3% and the inhibition at 30 µM (Fusarium proliferatum [21]) was 92.8%.

Reference: ChEMBL document CHEMBL1148762, “Lysosome and HER3 (ErbB3) selective anticancer agent kahalalide F: semisynthetic modifications and antifungal lead-exploration studies” (J Med Chem, 2007)
